Experiments:
Conditions in all cases: stereoisomer not certain
UniProt Q8VF43 = target: T1, UniProt Q8VF43
T1 sequence (whole entry): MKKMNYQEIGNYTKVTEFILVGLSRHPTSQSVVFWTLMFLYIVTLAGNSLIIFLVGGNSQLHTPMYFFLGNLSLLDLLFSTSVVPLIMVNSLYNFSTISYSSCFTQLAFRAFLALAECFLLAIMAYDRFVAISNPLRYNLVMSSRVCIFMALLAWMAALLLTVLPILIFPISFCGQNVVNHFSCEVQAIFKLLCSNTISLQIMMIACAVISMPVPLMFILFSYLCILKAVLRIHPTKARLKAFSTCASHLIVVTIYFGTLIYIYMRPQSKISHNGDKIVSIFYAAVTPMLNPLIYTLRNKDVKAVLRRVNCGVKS
Procedure, shortened: (§1)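 Transient luciferase assays in mammalian cell lines were common, though methods varied by source. The values come from published papers and their supplementary material, with extra details from the original authors when needed. Responsive refers to a measured signal the original authors judged statistically different from baseline, and non-responsive (inactive) to the remainder.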

UniProt Q8VF52 = target: T2, UniProt Q8VF52
T2 sequence (whole entry): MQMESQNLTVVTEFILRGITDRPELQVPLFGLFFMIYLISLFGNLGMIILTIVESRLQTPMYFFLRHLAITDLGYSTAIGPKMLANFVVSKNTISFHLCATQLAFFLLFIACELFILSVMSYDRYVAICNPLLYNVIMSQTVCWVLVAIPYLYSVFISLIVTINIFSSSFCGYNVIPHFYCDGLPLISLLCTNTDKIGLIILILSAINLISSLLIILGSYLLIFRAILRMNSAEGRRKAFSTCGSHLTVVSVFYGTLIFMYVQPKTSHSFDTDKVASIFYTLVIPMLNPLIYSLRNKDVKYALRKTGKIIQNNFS
Procedure, shortened: as §1

UniProt Q8VFM8 = target: T3, UniProt Q8VFM8
T3 sequence (whole entry): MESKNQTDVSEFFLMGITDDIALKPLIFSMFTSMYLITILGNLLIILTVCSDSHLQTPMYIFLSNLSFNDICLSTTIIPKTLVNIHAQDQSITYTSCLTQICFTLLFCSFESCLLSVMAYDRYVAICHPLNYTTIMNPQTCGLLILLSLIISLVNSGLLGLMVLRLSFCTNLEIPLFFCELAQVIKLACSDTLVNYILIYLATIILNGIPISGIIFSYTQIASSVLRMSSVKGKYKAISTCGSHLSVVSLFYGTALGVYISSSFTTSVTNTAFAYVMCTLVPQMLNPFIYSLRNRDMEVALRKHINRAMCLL
Procedure, shortened: as §1

UniProt Q8VF24 = target: T4, UniProt Q8VF24
T4 sequence (whole entry): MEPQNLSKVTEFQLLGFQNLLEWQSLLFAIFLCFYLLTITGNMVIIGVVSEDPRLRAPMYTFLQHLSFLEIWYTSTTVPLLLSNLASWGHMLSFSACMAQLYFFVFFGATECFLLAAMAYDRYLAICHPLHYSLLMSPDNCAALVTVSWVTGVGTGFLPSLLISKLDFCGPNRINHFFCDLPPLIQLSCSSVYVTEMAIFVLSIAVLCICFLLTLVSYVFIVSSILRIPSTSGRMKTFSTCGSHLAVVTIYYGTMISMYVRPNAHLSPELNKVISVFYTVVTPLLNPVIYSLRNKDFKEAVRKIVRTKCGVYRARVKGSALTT
Procedure, shortened: as §1

UniProt Q8VF44 = target: T5, UniProt Q8VF44
T5 sequence (whole entry): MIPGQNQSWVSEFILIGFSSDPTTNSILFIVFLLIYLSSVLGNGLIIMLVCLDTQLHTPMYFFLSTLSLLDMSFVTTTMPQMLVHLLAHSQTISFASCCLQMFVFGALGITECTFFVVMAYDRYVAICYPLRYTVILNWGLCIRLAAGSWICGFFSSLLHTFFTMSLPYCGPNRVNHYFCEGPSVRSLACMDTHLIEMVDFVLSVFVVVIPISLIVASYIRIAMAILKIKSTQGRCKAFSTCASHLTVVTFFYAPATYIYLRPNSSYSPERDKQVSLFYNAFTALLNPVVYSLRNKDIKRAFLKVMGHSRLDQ
Procedure, shortened: as §1

UniProt Q8VFG6 = target: T6, UniProt Q8VFG6
T6 sequence (whole entry): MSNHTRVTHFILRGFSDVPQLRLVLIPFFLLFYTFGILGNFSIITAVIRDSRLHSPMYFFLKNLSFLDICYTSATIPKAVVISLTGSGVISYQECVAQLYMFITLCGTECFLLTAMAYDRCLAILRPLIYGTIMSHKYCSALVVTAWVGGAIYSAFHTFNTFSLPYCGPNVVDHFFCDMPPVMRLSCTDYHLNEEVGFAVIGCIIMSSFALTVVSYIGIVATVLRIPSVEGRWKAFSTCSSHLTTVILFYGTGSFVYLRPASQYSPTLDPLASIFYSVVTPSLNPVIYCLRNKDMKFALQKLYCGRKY
Procedure, shortened: as §1

UniProt Q8VF73 = target: UniProt Q8VF73
Procedure, shortened: as §1

UniProt Q8VFB8 = target: UniProt Q8VFB8
Procedure, shortened: as §1

UniProt Q8VF87 = target: UniProt Q8VF87
Procedure, shortened: as §1

Measured: odorant receptor agonist call

Chain of UniProt Q8VFB8 (Q8VFB8 as listed by the source): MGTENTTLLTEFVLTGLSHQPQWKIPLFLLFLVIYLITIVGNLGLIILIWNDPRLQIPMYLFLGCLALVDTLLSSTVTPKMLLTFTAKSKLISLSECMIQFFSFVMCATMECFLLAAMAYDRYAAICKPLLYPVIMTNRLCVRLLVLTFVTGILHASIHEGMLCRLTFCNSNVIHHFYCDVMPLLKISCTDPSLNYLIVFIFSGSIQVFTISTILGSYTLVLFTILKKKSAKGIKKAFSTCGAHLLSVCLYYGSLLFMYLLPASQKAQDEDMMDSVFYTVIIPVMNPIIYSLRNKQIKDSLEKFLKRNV
Chain of UniProt Q8VF73 (Q8VF73 as listed by the source): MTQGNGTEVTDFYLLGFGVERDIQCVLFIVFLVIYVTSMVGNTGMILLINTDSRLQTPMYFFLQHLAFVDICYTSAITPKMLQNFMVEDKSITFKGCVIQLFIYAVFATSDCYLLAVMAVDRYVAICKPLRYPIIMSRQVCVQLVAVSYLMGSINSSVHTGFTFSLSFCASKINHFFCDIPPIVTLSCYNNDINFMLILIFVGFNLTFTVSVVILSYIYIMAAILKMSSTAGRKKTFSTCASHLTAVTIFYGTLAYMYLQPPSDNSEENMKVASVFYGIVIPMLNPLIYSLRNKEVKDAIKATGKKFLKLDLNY
Chain of UniProt Q8VF87 (Q8VF87 as listed by the source): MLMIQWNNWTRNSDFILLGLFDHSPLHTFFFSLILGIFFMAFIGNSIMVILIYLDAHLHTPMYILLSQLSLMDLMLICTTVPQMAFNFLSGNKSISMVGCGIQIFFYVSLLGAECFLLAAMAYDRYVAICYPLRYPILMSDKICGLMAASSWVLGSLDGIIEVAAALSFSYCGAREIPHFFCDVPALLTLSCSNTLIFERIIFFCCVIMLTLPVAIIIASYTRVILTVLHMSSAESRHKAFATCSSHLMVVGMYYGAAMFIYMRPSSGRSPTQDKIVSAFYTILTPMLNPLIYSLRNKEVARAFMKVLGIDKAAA

C1CCOC1
inactive: UniProt Q8VF43 | UniProt Q8VF52 | UniProt Q8VFM8

Cc1ccc(OC(=O)C(C)C)cc1
inactive: UniProt Q8VF43 | UniProt Q8VF52 | UniProt Q8VFM8

CC(C)=CCCC(C)=CCO
inactive: UniProt Q8VF24 | UniProt Q8VF43 | UniProt Q8VF44 | UniProt Q8VF52 | UniProt Q8VFG6 | UniProt Q8VFM8

OCCc1ccccc1
inactive: UniProt Q8VF43 | UniProt Q8VF52 | UniProt Q8VFM8

CCSCC
inactive: UniProt Q8VF43 | UniProt Q8VF52 | UniProt Q8VFM8

COc1cc(C(=O)O)ccc1O
inactive: UniProt Q8VF24 | UniProt Q8VF43 | UniProt Q8VF44 | UniProt Q8VF52 | UniProt Q8VFG6 | UniProt Q8VFM8

CCCCCCCCCCO
inactive: UniProt Q8VF24 | UniProt Q8VF43 | UniProt Q8VF44 | UniProt Q8VF52 | UniProt Q8VFG6 | UniProt Q8VFM8

Cc1occc1SSc1ccoc1C
inactive: UniProt Q8VF43 | UniProt Q8VF52 | UniProt Q8VFM8

C=C(C)C1CCC2(C)OC2C1 (configuration not stated)
inactive: UniProt Q8VF43 | UniProt Q8VF52 | UniProt Q8VFM8

CC(CC=O)CCCC(C)(C)O (configuration not stated)
inactive: UniProt Q8VF43 | UniProt Q8VF52 | UniProt Q8VFM8

O=c1ccc2ccccc2o1
inactive: UniProt Q8VF24 | UniProt Q8VFB8 | UniProt Q8VFG6
active: UniProt Q8VF44 | UniProt Q8VF52 | UniProt Q8VF73

CCCCCO
inactive: UniProt Q8VF24 | UniProt Q8VF44 | UniProt Q8VF52 | UniProt Q8VFG6

CC(=O)Oc1ccccc1
inactive: UniProt Q8VF24 | UniProt Q8VF43 | UniProt Q8VF44 | UniProt Q8VF52 | UniProt Q8VFG6 | UniProt Q8VFM8

CC(=O)OCc1ccccc1
inactive: UniProt Q8VF24 | UniProt Q8VF43 | UniProt Q8VF44 | UniProt Q8VF52 | UniProt Q8VFG6 | UniProt Q8VFM8

CCCCOC(=O)C(C)OC(=O)CCC (configuration not stated)
inactive: UniProt Q8VF24 | UniProt Q8VF44 | UniProt Q8VF52 | UniProt Q8VFG6

CCCCCCC(=O)[O-].[H+]
inactive: UniProt Q8VF24 | UniProt Q8VF44 | UniProt Q8VF52 | UniProt Q8VFG6

CSSSC
inactive: UniProt Q8VF43 | UniProt Q8VF52 | UniProt Q8VFM8

O=C(O)C1CCC1
inactive: UniProt Q8VF43 | UniProt Q8VF52 | UniProt Q8VFM8

CCC(C(=O)O)c1ccccc1 (configuration not stated)
inactive: UniProt Q8VF24 | UniProt Q8VF44 | UniProt Q8VF52 | UniProt Q8VFG6

CCCCCC(=O)CC
inactive: UniProt Q8VF24 | UniProt Q8VF43 | UniProt Q8VF44 | UniProt Q8VF52 | UniProt Q8VFG6 | UniProt Q8VFM8

Cc1ccc(C(C)C)c(O)c1
inactive: UniProt Q8VF43 | UniProt Q8VF52 | UniProt Q8VFM8

CCCCCC=O
inactive: UniProt Q8VF24 | UniProt Q8VF43 | UniProt Q8VF44 | UniProt Q8VF52 | UniProt Q8VFG6 | UniProt Q8VFM8

CCCCCCCCC=CC=O
inactive: UniProt Q8VF43 | UniProt Q8VF52 | UniProt Q8VFM8

CCCCC(=O)CC
inactive: UniProt Q8VF24 | UniProt Q8VF43 | UniProt Q8VF44 | UniProt Q8VF52 | UniProt Q8VFG6 | UniProt Q8VFM8

CCCCCOC(=O)CCCCC
inactive: UniProt Q8VF24 | UniProt Q8VF43 | UniProt Q8VF44 | UniProt Q8VF52 | UniProt Q8VFG6 | UniProt Q8VFM8

C=CC(=C)CCC=C(C)CCC=C(C)C
inactive: UniProt Q8VF43 | UniProt Q8VF52 | UniProt Q8VFM8

CCCCCCCCOC=O
inactive: UniProt Q8VF43 | UniProt Q8VF52 | UniProt Q8VFM8

CC=C(C)C=O
inactive: UniProt Q8VF43 | UniProt Q8VF52 | UniProt Q8VFM8

Cc1ccccc1OC(=O)C(C)C
inactive: UniProt Q8VF43 | UniProt Q8VF52 | UniProt Q8VFM8

OCC=Cc1ccccc1
inactive: UniProt Q8VF43 | UniProt Q8VF52 | UniProt Q8VFM8

C=C(C)C1CCC(C)C(O)C1 (configuration not stated)
inactive: UniProt Q8VF43 | UniProt Q8VF52 | UniProt Q8VFM8

CC1CCC(C(C)C)C(=O)C1 (configuration not stated)
inactive: UniProt Q8VF43 | UniProt Q8VF52 | UniProt Q8VFM8

O=C(OCc1ccccc1)c1ccccc1O
inactive: UniProt Q8VF43 | UniProt Q8VF52 | UniProt Q8VFM8

CCCCCCC=CC=O
inactive: UniProt Q8VF43 | UniProt Q8VF52 | UniProt Q8VFM8

CC1CC=CCCCCCCCCCC(=O)C1 (configuration not stated)
inactive: UniProt Q8VF43 | UniProt Q8VF52 | UniProt Q8VFM8

Cc1ccc2c(c1)OCC(=O)CO2
inactive: UniProt Q8VF43 | UniProt Q8VF52 | UniProt Q8VFM8

CCOC(=O)C(C)CC (configuration not stated)
inactive: UniProt Q8VF43 | UniProt Q8VF52 | UniProt Q8VFM8

CC(=O)C1(C)CC2=C(CCCC2(C)C)CC1C (configuration not stated)
inactive: UniProt Q8VF43 | UniProt Q8VF52 | UniProt Q8VFM8

C1CCOCC1
inactive: UniProt Q8VF43 | UniProt Q8VF52 | UniProt Q8VFM8

CCCCCC(=Cc1ccccc1)C(OC)OC
inactive: UniProt Q8VF43 | UniProt Q8VF52 | UniProt Q8VFM8

CCCCCOC(=O)CCC
inactive: UniProt Q8VF43 | UniProt Q8VF52 | UniProt Q8VFM8

C=CC(=C)CCC=C(C)C
inactive: UniProt Q8VF43 | UniProt Q8VF52 | UniProt Q8VFM8

CCN(CC)CC
inactive: UniProt Q8VF43 | UniProt Q8VF52 | UniProt Q8VFM8

C=C(CC)CCCC(C)(C)O
inactive: UniProt Q8VF43 | UniProt Q8VF52 | UniProt Q8VFM8

CCc1ncc(C)nc1CC
inactive: UniProt Q8VF43 | UniProt Q8VF52 | UniProt Q8VFM8

CC(=O)OCCc1ccccc1
inactive: UniProt Q8VF43 | UniProt Q8VF52 | UniProt Q8VFM8

CCCCCCCOC(=O)C(C)C
inactive: UniProt Q8VF43 | UniProt Q8VF52 | UniProt Q8VFM8

CC(C)CS
inactive: UniProt Q8VF43 | UniProt Q8VF52 | UniProt Q8VFM8

CNc1ccccc1C(=O)OC
inactive: UniProt Q8VF43 | UniProt Q8VF52 | UniProt Q8VFM8

OCCCCCCCCCO
inactive: UniProt Q8VF43 | UniProt Q8VF52 | UniProt Q8VFM8

CCC(S)C(C)CO (configuration not stated)
inactive: UniProt Q8VF87

CCCCCCC(C)O (configuration not stated)
inactive: UniProt Q8VF43 | UniProt Q8VF52 | UniProt Q8VFM8

CC(C)CCN
inactive: UniProt Q8VF43 | UniProt Q8VF52 | UniProt Q8VFM8

CCCC=O
inactive: UniProt Q8VF43 | UniProt Q8VF52 | UniProt Q8VFM8

C=CC(=O)CCCCC
inactive: UniProt Q8VF43 | UniProt Q8VF52 | UniProt Q8VFM8

CCc1nccnc1CC
inactive: UniProt Q8VF43 | UniProt Q8VF52 | UniProt Q8VFM8

CCCCCCCCCCOC(C)=O
inactive: UniProt Q8VF43 | UniProt Q8VF52 | UniProt Q8VFM8

CC(=O)OC1(C)CCC23CC1C(C)(C)C2CCC3C (configuration not stated)
active: UniProt Q8VF43 | UniProt Q8VF52
inactive: UniProt Q8VFM8

CC=Cc1ccc(OC)cc1
inactive: UniProt Q8VF43 | UniProt Q8VF52 | UniProt Q8VFM8

c1ccc2ncccc2c1
inactive: UniProt Q8VF43 | UniProt Q8VFM8
active: UniProt Q8VF52

Reference: the M2OR odorant receptor database
